Bioassay records as filed in PubChem.
Hits are enriched below; roughly 2.3% of the tested compounds scored in any of these assays.
TAAR1 antagonist: human TAAR1 antagonism. Q96RJ0. CHO RD-HGA16 TAAR1, Fluo-8 calcium fluorescence, antagonist. inhibition, % at 3 µM. actives 1.5% (n = 360,000). AID 624466;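 active means inhibition above a per-plate cutoff, the mean inhibition of test compounds on that plate plus 3 SD, cut at about 49% in these data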
Target sequence (Q96RJ0 whole entry, looked up): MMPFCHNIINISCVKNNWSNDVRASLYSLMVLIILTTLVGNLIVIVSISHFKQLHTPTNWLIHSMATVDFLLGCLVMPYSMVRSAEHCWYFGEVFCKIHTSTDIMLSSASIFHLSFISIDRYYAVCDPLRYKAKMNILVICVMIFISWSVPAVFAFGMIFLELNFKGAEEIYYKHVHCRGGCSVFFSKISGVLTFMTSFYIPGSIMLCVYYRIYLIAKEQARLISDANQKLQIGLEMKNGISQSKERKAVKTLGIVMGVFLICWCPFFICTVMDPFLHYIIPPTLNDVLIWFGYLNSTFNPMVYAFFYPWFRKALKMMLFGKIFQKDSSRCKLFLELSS
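Test system: CHO RD-HGA16 cells bearing hTAAR1 | Reagent: β-PEA, EC80 | Compound dosing: 3 µM, single point | Schedule: Dye loading 75 min at 37 °C, then 30 min room temperature | Signal: Calcium fluorescence with Fluo-8 | Evaluation: Percent inhibition of PEA-evoked calcium signal, max/basal emission ratio | Control set: DMSO-only wells and EC80 β-PEA-stimulated wells | Repeats: Singlicate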
OXTR agonist: agonists of human oxytocin receptor; P30559; CHO-OTR cells, Fluo-8 calcium fluorescence; normalized: DMSO 0%, oxytocin 100%; activation, % at 3 µM; actives 0.32% (n = 320,000); AID 2435;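 active means activation above the mean of all tested compounds plus 3 SD, cutoff set per screening run, cut at about 20% in these data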;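 further: peak over basal fluorescence ratio from a 100 s FLIPR kinetic read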
Target sequence (P30559 whole entry, looked up): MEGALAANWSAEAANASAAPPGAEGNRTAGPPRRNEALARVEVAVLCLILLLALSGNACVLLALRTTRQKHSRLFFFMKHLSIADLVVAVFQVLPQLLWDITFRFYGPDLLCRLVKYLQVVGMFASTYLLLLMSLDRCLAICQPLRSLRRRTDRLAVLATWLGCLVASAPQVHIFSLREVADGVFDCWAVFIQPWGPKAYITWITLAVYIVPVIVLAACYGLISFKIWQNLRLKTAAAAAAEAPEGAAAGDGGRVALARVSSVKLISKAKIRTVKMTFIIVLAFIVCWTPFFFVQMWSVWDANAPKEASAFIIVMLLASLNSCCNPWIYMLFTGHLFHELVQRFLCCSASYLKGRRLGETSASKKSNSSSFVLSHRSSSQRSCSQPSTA
V1aR counter: counter-screen for oxytocin receptor agonists: human V1a receptor agonists | activation, % at 3 µM | actives 0.25% (n = 320,000) | CHO-V1R cells, Fluo-8 calcium fluorescence, agonist mode; 0% DMSO, 100% 3 nM vasopressin | P37288;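 active means activation above the mean activation of all tested compounds plus 3 SD, per screening run, cut at about 20% in these data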;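 further: signal is peak over basal fluorescence ratio across a 100 second FLIPR read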
TAAR1 ag: agonists of human TAAR1; actives 0.99% (n = 360,000); activation, % at 3 µM; CHO RD-HGA16 TAAR1, Fluo-8 calcium fluorescence; vehicle wells 0%, saturating PEA agonist 100%;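 active means activation above the mean activation of all test compounds in the run plus 3 SD, cut at about 38% in these data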
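Test system: RD-HGA16 (CHO) cells co-expressing Gα16 and hTAAR1 / Benchmarks: DMSO vehicle as 0%, PEA at EC100 as 100% / Repeats: no replicates (n 1) / Measure: % activation from peak over basal fluorescence ratio, DMSO-to-PEA scaled / Timing: 17-24 h plating, Fluo-8 75 min 37 °C, 30 min RT / Technique: kinetic Fluo-8 calcium fluorescence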
OXTR potentiator: potentiators of human oxytocin receptor | activation, % at 3 µM | actives 0.061% (n = 320,000) | AID 2445 | P30559 | CHO-OTR cells, Fluo-8 calcium fluorescence, potentiator mode; 0% = oxytocin EC15, 100% = EC100;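 active means activation above that plate's cutoff, the mean activation of tested compounds plus 3 SD, cut at about 6.6% in these data, passing the limit was not always enough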
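test system = CHO-OTR cells, human receptor | compound = single-point 3.0 µM | schedule = 6 min compound pre-incubation at room temperature, 100 s kinetic read | signal = Fluo-8 no-wash calcium dye fluorescence, excitation 470-495 nm, emission 515-575 nm | repeats = single well per compound, singlicate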
Numbers stand for hits; i = inactive; nt = no result given.

SMILES | TAAR1 antagonist | OXTR agonist | V1aR counter | TAAR1 ag | OXTR potentiator
CCCCC(CC)C(=O)Nc1ncc([N+](=O)[O-])s1 (stereo not drawn) | i | i | i | i | i
O=C1N/C(=N\S(=O)(=O)Cc2ccccc2)S/C1=C/c1cc([N+](=O)[O-])ccc1O | 72.2 | 43.1 | 62.6 | 57.4 | i
COc1ccc(C(C)=O)cc1COC(=O)Cc1cc(OC)c(OC)c(OC)c1 | i | i | i | i | i
COc1cc(C(=O)Nc2ccc(-c3nnc(-c4ccco4)o3)cc2)cc(OC)c1OC | 52 | i | i | i | i
O=C(Nc1ccc([N+](=O)[O-])cc1)c1cc2ccccc2nc1Cl | 51 | i | i | i | i
COc1ccccc1N(C)S(=O)(=O)c1ccc(C(=O)N2CCCC(C(F)(F)F)C2)cc1 (stereo not drawn) | nt | i | i | nt | i
CCC(C)NC(=O)CN1C(=O)NC2(CCc3ccccc3C2)C1=O (stereo not drawn) | i | i | i | i | i
COc1cc(/C=C2\SC(=S)N(NS(=O)(=O)c3ccccc3)C2=O)cc(OC)c1OC | i | i | i | i | i
CCCC(=O)NC1=C(Cl)C(=O)c2ccccc2C1=O | 51.7 | nt | nt | 54.0 | nt
OCCNc1nc(Nc2ccc(Br)cc2)nc2ccccc12 | 60 | i | i | 65 | i
O=C1N/C(=N\S(=O)(=O)c2ccccc2)S/C1=C\c1cc([N+](=O)[O-])ccc1O | 53.6 | 25.4 | 20.4 | i | i
Cc1ccc2nc(N(CCCN(C)C)C(=O)CS(=O)(=O)c3ccccc3)sc2c1 | i | i | i | i | i
CN1CCN2c3ccccc3CC(C#N)(C#N)C2C1 (stereo not drawn) | i | nt | nt | i | nt
COc1ccc(NC(=O)CSc2nc3ccsc3c(=O)n2CCCCCC(=O)O)cc1 | 50 | i | i | i | i
CN(CC(=O)Nc1ccc(F)c(F)c1F)C(=O)C1=NN(c2ccccc2)C(=O)CC1 | i | i | i | i | i
COc1cccc(N2C(=O)CC(Sc3nc(C)cc(C)n3)C2=O)c1 (stereo not drawn) | i | i | i | i | i
O=C1/C(=C\c2ccc(Cl)c(Cl)c2)CN(C(=O)CCN2CCOCC2)C/C1=C/c1ccc(Cl)c(Cl)c1 | 57 | nt | nt | i | nt
COc1ccc(CCNC(C)=O)cc1 | i | i | i | i | i
Cc1nc2ccccc2c(=O)n1NC(=O)C1CCCCC1 | i | i | i | i | i
CC(C)(C)OC(=O)NCc1ccc(NC(=O)c2nc[nH]c2C(=O)NCCNC(=O)c2[nH]cnc2C(=O)Nc2ccc(CNC(=O)OC(C)(C)C)cc2)cc1 | nt | i | i | nt | i
COc1ccc(CNC(=O)COC(=O)CCc2c[nH]c3ccccc23)cc1 | i | i | i | i | i
CCCCCCCCN1C(=O)[C@H](CC(=O)NCc2ccc(OC)c(OC)c2)C[C@@]2(C(=O)OC)CCCCC=C12 | i | nt | nt | i | nt
CCOC(=O)C1=CCN(S(=O)(=O)c2ccccc2C)C1c1ccccc1 (stereo not drawn) | i | nt | nt | i | nt
CC(C)[C@H](NC(=O)OC(C)(C)C)c1cc(C(=O)N2CCOCC2)c(N)s1 | i | nt | nt | i | nt
CC(=O)c1cn(-c2ccc(Cl)cc2)c(=O)n(Cc2ccc(Br)cc2)c1=O | i | i | i | i | i
SMILES | TAAR1 antagonist | OXTR agonist | V1aR counter | TAAR1 ag | OXTR potentiator
Cc1nnc(NC(=O)CSc2ncnc3c2cnn3-c2ccccc2C)s1 | i | i | i | i | i
Cn1cc(C(c2ccccn2)c2cn(C)c3ccccc23)c2ccccc21 | i | i | i | 41.1 | i
COc1ccc(OC)c(-n2c(SCC(=O)Nc3cccc(S(N)(=O)=O)c3)nc3ccccc3c2=O)c1 | i | i | i | i | i
O=C(c1ccc(N2CCN(C(=O)c3ccc(F)cc3F)CC2)cc1)c1cccc(F)c1 | 63 | i | i | i | i
CC(C)(C)OC(=O)NCCCCCNC(=O)c1[nH]cnc1C(=O)N[C@@H](Cc1ccccc1)C(=O)OCc1ccccc1 | 54.3 | i | i | i | i
O=[N+]([O-])c1ccc(N2N=C(c3ccco3)CC2c2ccccc2)cc1 (stereo not drawn) | i | i | i | i | i
Cn1nc(C(=O)NCCCN2CCCCC2)c2c1-c1ccccc1SC2 | i | i | i | i | i
CC(C)C[C@H](NC(=O)c1[nH]cnc1C(=O)Nc1ccc(CNC(=O)OC(C)(C)C)cc1)C(=O)OCc1ccccc1 | 52.8 | i | i | i | i
Cc1noc(C)c1S(=O)(=O)N1CCCC(C(=O)NCc2ccccc2Cl)C1 (stereo not drawn) | i | i | i | i | i
O=C(N/N=C/c1cccnc1)c1cccc(NC(=O)c2cccc(Br)c2)c1 | 51 | i | i | i | i
CC(C)(C)OC(=O)CNC(=O)c1[nH]cnc1C(=O)Nc1ccc(CNC(=O)OC(C)(C)C)cc1 | 59.1 | i | i | i | i
COc1cc(OC)cc(N(C(=O)CNC(=O)c2ccco2)C(C(=O)NCC2CCCO2)c2ccccc2)c1 (stereo not drawn) | 52 | i | i | i | i
CCc1nc2ccc(C(=O)Nc3cccc(OC)c3)cn2c1N(CC)Cc1cccc(Br)c1 | i | nt | nt | i | nt
Cc1ccc(Nc2nc(NCc3ccco3)c3ccccc3n2)cc1 | i | i | i | 50 | i
CCCOc1c(OC)cccc1C1CC(=O)Nc2cc3c(cc21)OCO3 (stereo not drawn) | i | i | i | i | i
CC(C)C[C@H](NC(=O)c1nc[nH]c1C(=O)NCCCCCNC(=O)OC(C)(C)C)C(=O)OCc1ccccc1 | i | i | i | i | i
CS(=O)(=O)c1ccc(Nc2nc(C(N)Cc3ccc(F)cc3)cs2)cc1 (stereo not drawn) | i | nt | nt | i | nt
COc1ccc(C2C=C(c3ccc(Br)s3)Nc3ncnn32)cc1OC (stereo not drawn) | nt | 23 | i | nt | i
CC(C)CC1C(=O)N(Cc2cn(Cc3ccco3)nn2)CCS(=O)(=O)N1Cc1ccc(-c2cccc(N(C)C)c2)cc1 (stereo not drawn) | i | nt | nt | i | nt
COc1ccc(Cn2cc(CN3CC(N4CCCC4)CS3(=O)=O)nn2)cc1 (stereo not drawn) | i | nt | nt | i | nt
O=C1C(Cl)=C(Nc2ccc(O)cc2)C(=O)c2ccccc21 | 55.6 | i | i | i | i
CC(C)(C)C(=O)NCCCc1nc2ccccc2n1CCCOc1ccc(Cl)cc1 | 65.5 | i | i | i | i
C[C@H](NC(=O)c1nc[nH]c1C(=O)NCCCCCNC(=O)OC(C)(C)C)C(=O)OCc1ccccc1 | 76.3 | i | i | i | i
CCc1nc2ccc(C(=O)N(CC)CCN(C)C)cn2c1N(C)C(=O)C1CCCCC1 | i | nt | nt | i | nt
CS(=O)(=O)Nc1cccc(NC(=O)c2cccc3c(-c4cccc(C(N)=O)c4)coc23)c1 | 65.8 | nt | nt | i | nt
CCCCNC(=O)N(O)C1N(/N=C/c2ccccc2OC)C(=S)SC1(C)C (stereo not drawn) | i | i | i | i | i
Cc1nc2sccn2c(=O)c1S(=O)(=O)Nc1ccc(N2CCN(S(C)(=O)=O)CC2)cc1 | 60 | i | i | i | i
COc1ccc(C(=O)CSc2nc3ccccc3n2CC(=O)c2ccccc2)cc1 | 59.0 | i | i | i | i
O=C(Nc1cccc(C(=O)Nc2cccc(Br)c2)c1)c1ccccc1 | 62 | i | i | i | i
